In ChEMBL document CHEMBL4689842, “EUbOPEN Chemogenomics Library wave 1” (2021):

Legend:
Type in all cases: toxicity, cell-based
[1] = test system: U2OS; assay: Multiplex assay against U2OS; settings: human
Procedure, shortened: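 Compound was added to live cells that had been stained at seeding with Hoechst33342, BioTracker Green Microtubule Cytoskeleton Dye, MitoTracker Red and Annexin V Alexa Fluor 680, and imaging followed on a CQ1 microscope at 37°C and 5% CO2. CellPathfinder machine-learning gating divided cells into Hoechst high-intensity objects or normal cells, normal cells into healthy, pyknosed or fragmented nuclei, and pyknosed cells into mitotic or apoptotic. Tubulin, mitochondrial-mass and membrane-permeability phenotypes are per cents of healthy-nucleus cells.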

[2] = test system: HEK-293T; assay: Incucyte cell viability with HEK293T; settings: human, 10 µM, compound concentration 10 uM; also: filed as whole numbers so only -1 and 0 and 1 occur
[3] = test system: Fibroblast; assay: Incucyte cell viability with human fibroblast; settings: 10 µM, compound concentration 10 uM; also: filed as whole numbers so only -1 and 0 and 1 occur
[4] = test system: U2OS; assay: Incucyte cell viability with U2OS; settings: human, 10 µM, compound concentration 10 uM; also: filed as whole numbers so only -1 and 0 and 1 occur
[5] = 12 h, 1 µM, compound concentration 1 uM, replicate 1
[6] = 12 h, 1 µM, compound concentration 1 uM, replicate 2
[7] = 12 h, 10 µM, compound concentration 10 uM, replicate 1
[8] = 12 h, 10 µM, compound concentration 10 uM, replicate 2
[9] = 24 h, 1 µM, compound concentration 1 uM, replicate 1
[10] = 24 h, 1 µM, compound concentration 1 uM, replicate 2
[11] = 24 h, 10 µM, compound concentration 10 uM, replicate 1
[12] = 24 h, 10 µM, compound concentration 10 uM, replicate 2
[13] = 0 h, replicate number 1, timepoint 0 hours
[14] = 0 h, replicate number 2, timepoint 0 hours
[15] = 12 h, replicate number 2, timepoint 12 hours
[16] = 18 h, replicate number 1, timepoint 18 hours
[17] = 24 h, replicate number 1, timepoint 24 hours
[18] = 6 h, replicate number 1, timepoint 6 hours
[19] = 12 h, replicate number 1, timepoint 12 hours

CCOc1cc(N2CCC(O)CC2)ccc1Nc1ncc2c(n1)N(C1CCCC1)CCC(=O)N2C
Population Apoptotic (%) [1, 5]: 46%
Population Fragmented Nuclei (%) [1, 5]: 5%
Population Healthy Nuclei (%) [1, 5]: 86%
Population Hoechst High Intensity Objects (%) [1, 5]: 4%
Population Membrane Permeable-Phenotype (%) [1, 5]: 16%
Population Mitochondria Different-Phenotype (%) [1, 5]: 14%
Population Mitotic Cells (%) [1, 5]: 53%
Population Normal (%) [1, 5]: 95%
Population Pyknosed Nuclei (%) [1, 5]: 8%
Population Tubulin-Different-Phenotype (%) [1, 5]: 18%
Population Apoptotic (%) [1, 6]: 50%
Population Fragmented Nuclei (%) [1, 6]: 8%
Population Healthy Nuclei (%) [1, 6]: 89%
Population Hoechst High Intensity Objects (%) [1, 6]: 7%
Population Membrane Permeable-Phenotype (%) [1, 6]: 18%
Population Mitochondria Different-Phenotype (%) [1, 6]: 16%
Population Mitotic Cells (%) [1, 6]: 50%
Population Normal (%) [1, 6]: 92%
Population Pyknosed Nuclei (%) [1, 6]: 2%
Population Tubulin-Different-Phenotype (%) [1, 6]: 17%
Population Apoptotic (%) [1, 7]: 27%
Population Fragmented Nuclei (%) [1, 7]: 4%
Population Healthy Nuclei (%) [1, 7]: 89%
Population Hoechst High Intensity Objects (%) [1, 7]: 1%
Population Membrane Permeable-Phenotype (%) [1, 7]: 5%
Population Mitochondria Different-Phenotype (%) [1, 7]: 24%
Population Mitotic Cells (%) [1, 7]: 72%
Population Normal (%) [1, 7]: 98%
Population Pyknosed Nuclei (%) [1, 7]: 5%
Population Tubulin-Different-Phenotype (%) [1, 7]: 28%
Population Apoptotic (%) [1, 8]: 33%
Population Fragmented Nuclei (%) [1, 8]: 7%
Population Healthy Nuclei (%) [1, 8]: 90%
Population Hoechst High Intensity Objects (%) [1, 8]: 8%
Population Membrane Permeable-Phenotype (%) [1, 8]: 7%
Population Mitochondria Different-Phenotype (%) [1, 8]: 33%
Population Mitotic Cells (%) [1, 8]: 66%
Population Normal (%) [1, 8]: 91%
Population Pyknosed Nuclei (%) [1, 8]: 2%
Population Tubulin-Different-Phenotype (%) [1, 8]: 27%
Population Fragmented Nuclei (%) [1, 9]: 7%
Population Healthy Nuclei (%) [1, 9]: 87%
Population Hoechst High Intensity Objects (%) [1, 9]: 2%
Population Membrane Permeable-Phenotype (%) [1, 9]: 8%
Population Mitochondria Different-Phenotype (%) [1, 9]: 17%
Population Normal (%) [1, 9]: 97%
Population Tubulin-Different-Phenotype (%) [1, 9]: 18%
Population Apoptotic (%) [1, 10]: 60%
Population Fragmented Nuclei (%) [1, 10]: 10%
Population Healthy Nuclei (%) [1, 10]: 85%
Population Hoechst High Intensity Objects (%) [1, 10]: 6%
Population Membrane Permeable-Phenotype (%) [1, 10]: 11%
Population Mitochondria Different-Phenotype (%) [1, 10]: 20%
Population Mitotic Cells (%) [1, 10]: 40%
Population Normal (%) [1, 10]: 93%
Population Pyknosed Nuclei (%) [1, 10]: 4%
Population Tubulin-Different-Phenotype (%) [1, 10]: 20%
Population Apoptotic (%) [1, 11]: 44%
Population Fragmented Nuclei (%) [1, 11]: 3%
Population Healthy Nuclei (%) [1, 11]: 93%
Population Hoechst High Intensity Objects (%) [1, 11]: 1%
Population Membrane Permeable-Phenotype (%) [1, 11]: 5%
Population Mitochondria Different-Phenotype (%) [1, 11]: 22%
Population Mitotic Cells (%) [1, 11]: 55%
Population Normal (%) [1, 11]: 98%
Population Pyknosed Nuclei (%) [1, 11]: 3%
Population Tubulin-Different-Phenotype (%) [1, 11]: 24%
Population Apoptotic (%) [1, 12]: 20%
Population Fragmented Nuclei (%) [1, 12]: 9%
Population Healthy Nuclei (%) [1, 12]: 87%
Population Hoechst High Intensity Objects (%) [1, 12]: 7%
Population Membrane Permeable-Phenotype (%) [1, 12]: 2%
Population Mitochondria Different-Phenotype (%) [1, 12]: 24%
Population Mitotic Cells (%) [1, 12]: 80%
Population Normal (%) [1, 12]: 92%
Population Pyknosed Nuclei (%) [1, 12]: 2%
Population Tubulin-Different-Phenotype (%) [1, 12]: 38%
Growth Rate [2, 13]: 0
Growth Rate [2, 14]: 1
Growth Rate [2, 15]: 1
Growth Rate [2, 16]: 1
Growth Rate [2, 17]: 0
Growth Rate [3, 13]: 1
Growth Rate [3, 14]: 0
Growth Rate [3, 18]: 0
Growth Rate ([3]; 6 h, replicate number 2, timepoint 6 hours): 1
Growth Rate [3, 19]: 0
Growth Rate [3, 15]: 1
Growth Rate [3, 16]: 0
Growth Rate [3, 17]: 0
Growth Rate [4, 14]: 0
Growth Rate [4, 18]: 0
Growth Rate [4, 19]: 1
Growth Rate [4, 15]: 0
Growth Rate [4, 16]: 0
Growth Rate [4, 17]: 0
